Experimental data as given in ChEMBL document CHEMBL4689842, “EUbOPEN Chemogenomics Library wave 1” (2021).
“And” between values parts separate entries of the source, which are not always exact repeats. Equal values may be shown once.

Columns and labels:
Format in all cases: toxicity, cell-based
Fibroblast [1] = assay: Multiplex assay against human fibroblast
Summary of the method: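 Imaging took place on a CQ1 microscope at 37°C and 5% CO2 once compound had been added to live cells stained at seeding with Hoechst33342, BioTracker Green Microtubule Cytoskeleton Dye, MitoTracker Red and Annexin V Alexa Fluor 680. CellPathfinder machine-learning gating classed cells as Hoechst high-intensity objects or normal cells, classed normal cells as having healthy, pyknosed or fragmented nuclei, and classed pyknosed cells as mitotic or apoptotic. Tubulin, mitochondrial-mass and membrane-permeability phenotypes are per cents of the healthy-nucleus cells.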

HEK-293T = assay: Incucyte cell viability with HEK293T; conditions: human, 10 µM, compound concentration 10 uM; note: filed as whole numbers so only -1 and 0 and 1 occur
Fibroblast [2] = assay: Incucyte cell viability with human fibroblast; conditions: 10 µM, compound concentration 10 uM; note: filed as whole numbers so only -1 and 0 and 1 occur
U2OS = assay: Incucyte cell viability with U2OS; conditions: human, 10 µM, compound concentration 10 uM; note: filed as whole numbers so only -1 and 0 and 1 occur
[3] = 12 h, 1 µM, compound concentration 1 uM, replicate 1
[4] = 12 h, 1 µM, compound concentration 1 uM, replicate 2
[5] = 12 h, 10 µM, compound concentration 10 uM, replicate 1
[6] = 12 h, 10 µM, compound concentration 10 uM, replicate 2
[7] = 24 h, 1 µM, compound concentration 1 uM, replicate 1
[8] = 24 h, 1 µM, compound concentration 1 uM, replicate 2
[9] = 24 h, 10 µM, compound concentration 10 uM, replicate 1
[10] = 24 h, 10 µM, compound concentration 10 uM, replicate 2
[11] = 48 h, 10 µM, compound concentration 10 uM, replicate 1
[12] = 48 h, 10 µM, compound concentration 10 uM, replicate 2
[13] = 6 h, replicate number 1, timepoint 6 hours
[14] = 12 h, replicate number 1, timepoint 12 hours
[15] = 18 h, replicate number 1, timepoint 18 hours
[16] = 24 h, replicate number 1, timepoint 24 hours

COc1cc(N2CCC(N(C)C)CC2)ccc1Nc1ncc(Cl)c(Nc2ccccc2P(C)(C)=O)n1
Population Apoptotic (%) (Fibroblast [1]; [3]): 64%
Population Fragmented Nuclei (%) (Fibroblast [1]; [3]): 26%
Population Healthy Nuclei (%) (Fibroblast [1]; [3]): 56%
Population Hoechst High Intensity Objects (%) (Fibroblast [1]; [3]): 14%
Population Membrane Permeable-Phenotype (%) (Fibroblast [1]; [3]): 8%
Population Mitochondria Different-Phenotype (%) (Fibroblast [1]; [3]): 6%
Population Mitotic Cells (%) (Fibroblast [1]; [3]): 35%
Population Normal (%) (Fibroblast [1]; [3]): 85%
Population Pyknosed Nuclei (%) (Fibroblast [1]; [3]): 16%
Population Tubulin-Different-Phenotype (%) (Fibroblast [1]; [3]): 6%
Total Cell Count (Fibroblast [1]; [3]): 202
Population Apoptotic (%) (Fibroblast [1]; [4]): 42%
Population Fragmented Nuclei (%) (Fibroblast [1]; [4]): 52%
Population Healthy Nuclei (%) (Fibroblast [1]; [4]): 31%
Population Hoechst High Intensity Objects (%) (Fibroblast [1]; [4]): 24%
Population Membrane Permeable-Phenotype (%) (Fibroblast [1]; [4]): 14%
Population Mitochondria Different-Phenotype (%) (Fibroblast [1]; [4]): 7%
Population Mitotic Cells (%) (Fibroblast [1]; [4]): 57%
Population Normal (%) (Fibroblast [1]; [4]): 75%
Population Pyknosed Nuclei (%) (Fibroblast [1]; [4]): 15%
Population Tubulin-Different-Phenotype (%) (Fibroblast [1]; [4]): 21%
Total Cell Count (Fibroblast [1]; [4]): 58
Population Apoptotic (%) (Fibroblast [1]; [5]): 73% and 69%
Population Fragmented Nuclei (%) (Fibroblast [1]; [5]): 27% and 24%
Population Healthy Nuclei (%) (Fibroblast [1]; [5]): 45% and 57%
Population Hoechst High Intensity Objects (%) (Fibroblast [1]; [5]): 13%
Population Mitochondria Different-Phenotype (%) (Fibroblast [1]; [5]): 7% and 6%
Population Mitotic Cells (%) (Fibroblast [1]; [5]): 26% and 30%
Population Normal (%) (Fibroblast [1]; [5]): 86%
Population Pyknosed Nuclei (%) (Fibroblast [1]; [5]): 27% and 17%
Total Cell Count (Fibroblast [1]; [5]): 98 and 215
Population Apoptotic (%) (Fibroblast [1]; [6]): 37% and 88%
Population Fragmented Nuclei (%) (Fibroblast [1]; [6]): 45% and 26%
Population Healthy Nuclei (%) (Fibroblast [1]; [6]): 32%
Population Hoechst High Intensity Objects (%) (Fibroblast [1]; [6]): 39% and 16%
Population Membrane Permeable-Phenotype (%) (Fibroblast [1]; [6]): 8% and 15%
Population Normal (%) (Fibroblast [1]; [6]): 60% and 83%
Population Pyknosed Nuclei (%) (Fibroblast [1]; [6]): 21% and 40%
Population Tubulin-Different-Phenotype (%) (Fibroblast [1]; [6]): 41% and 90%
Total Cell Count (Fibroblast [1]; [6]): 61 and 73
Population Apoptotic (%) (Fibroblast [1]; [7]): 96%
Population Fragmented Nuclei (%) (Fibroblast [1]; [7]): 18%
Population Healthy Nuclei (%) (Fibroblast [1]; [7]): 65%
Population Hoechst High Intensity Objects (%) (Fibroblast [1]; [7]): 14%
Population Membrane Permeable-Phenotype (%) (Fibroblast [1]; [7]): 6%
Population Mitotic Cells (%) (Fibroblast [1]; [7]): 3%
Population Normal (%) (Fibroblast [1]; [7]): 85%
Population Pyknosed Nuclei (%) (Fibroblast [1]; [7]): 16%
Population Tubulin-Different-Phenotype (%) (Fibroblast [1]; [7]): 4%
Total Cell Count (Fibroblast [1]; [7]): 204
Population Apoptotic (%) (Fibroblast [1]; [8]): 57%
Population Fragmented Nuclei (%) (Fibroblast [1]; [8]): 43%
Population Healthy Nuclei (%) (Fibroblast [1]; [8]): 38%
Population Hoechst High Intensity Objects (%) (Fibroblast [1]; [8]): 32%
Population Membrane Permeable-Phenotype (%) (Fibroblast [1]; [8]): 0%
Population Mitochondria Different-Phenotype (%) (Fibroblast [1]; [8]): 6%
Population Mitotic Cells (%) (Fibroblast [1]; [8]): 42%
Population Normal (%) (Fibroblast [1]; [8]): 67%
Population Pyknosed Nuclei (%) (Fibroblast [1]; [8]): 17%
Population Tubulin-Different-Phenotype (%) (Fibroblast [1]; [8]): 13%
Total Cell Count (Fibroblast [1]; [8]): 58
Population Apoptotic (%) (Fibroblast [1]; [9]): 68% and 88%
Population Fragmented Nuclei (%) (Fibroblast [1]; [9]): 29% and 31%
Population Healthy Nuclei (%) (Fibroblast [1]; [9]): 50% and 54%
Population Hoechst High Intensity Objects (%) (Fibroblast [1]; [9]): 13%
Population Mitochondria Different-Phenotype (%) (Fibroblast [1]; [9]): 14% and 9%
Population Mitotic Cells (%) (Fibroblast [1]; [9]): 31% and 11%
Population Normal (%) (Fibroblast [1]; [9]): 86%
Population Pyknosed Nuclei (%) (Fibroblast [1]; [9]): 19% and 14%
Total Cell Count (Fibroblast [1]; [9]): 94 and 210
Population Apoptotic (%) (Fibroblast [1]; [10]): 66% and 92%
Population Fragmented Nuclei (%) (Fibroblast [1]; [10]): 47% and 26%
Population Healthy Nuclei (%) (Fibroblast [1]; [10]): 35% and 15%
Population Hoechst High Intensity Objects (%) (Fibroblast [1]; [10]): 39% and 38%
Population Normal (%) (Fibroblast [1]; [10]): 60% and 61%
Population Tubulin-Different-Phenotype (%) (Fibroblast [1]; [10]): 41% and 100%
Total Cell Count (Fibroblast [1]; [10]): 56 and 75
Population Apoptotic (%) (Fibroblast [1]; [11]): 87%
Population Fragmented Nuclei (%) (Fibroblast [1]; [11]): 47%
Population Healthy Nuclei (%) (Fibroblast [1]; [11]): 41%
Population Hoechst High Intensity Objects (%) (Fibroblast [1]; [11]): 22%
Population Membrane Permeable-Phenotype (%) (Fibroblast [1]; [11]): 20%
Population Mitochondria Different-Phenotype (%) (Fibroblast [1]; [11]): 23%
Population Mitotic Cells (%) (Fibroblast [1]; [11]): 12%
Population Normal (%) (Fibroblast [1]; [11]): 77%
Population Pyknosed Nuclei (%) (Fibroblast [1]; [11]): 10%
Population Tubulin-Different-Phenotype (%) (Fibroblast [1]; [11]): 70%
Total Cell Count (Fibroblast [1]; [11]): 94
Population Apoptotic (%) (Fibroblast [1]; [12]): 66%
Population Fragmented Nuclei (%) (Fibroblast [1]; [12]): 34%
Population Healthy Nuclei (%) (Fibroblast [1]; [12]): 61%
Population Hoechst High Intensity Objects (%) (Fibroblast [1]; [12]): 16%
Population Membrane Permeable-Phenotype (%) (Fibroblast [1]; [12]): 22%
Population Mitochondria Different-Phenotype (%) (Fibroblast [1]; [12]): 9%
Population Mitotic Cells (%) (Fibroblast [1]; [12]): 33%
Population Normal (%) (Fibroblast [1]; [12]): 83%
Population Pyknosed Nuclei (%) (Fibroblast [1]; [12]): 4%
Population Tubulin-Different-Phenotype (%) (Fibroblast [1]; [12]): 56%
Total Cell Count (Fibroblast [1]; [12]): 86
Growth Rate (HEK-293T; [13]): 0
Growth Rate (HEK-293T; [14]): 0
Growth Rate (HEK-293T; [15]): 0
Growth Rate (HEK-293T; [16]): 0
Growth Rate (Fibroblast [2]; 0 h, replicate number 2, timepoint 0 hours): 0
Growth Rate (Fibroblast [2]; [13]): 1
Growth Rate (Fibroblast [2]; [14]): 0
Growth Rate (Fibroblast [2]; 12 h, replicate number 2, timepoint 12 hours): 1
Growth Rate (Fibroblast [2]; [15]): 0
Growth Rate (Fibroblast [2]; 18 h, replicate number 2, timepoint 18 hours): 1
Growth Rate (Fibroblast [2]; [16]): 0
Growth Rate (U2OS; 0 h, replicate number 1, timepoint 0 hours): 0
Growth Rate (U2OS; [13]): 0
Growth Rate (U2OS; [14]): 0
Growth Rate (U2OS; [15]): 0
Growth Rate (U2OS; [16]): 0
